Sampled rows, rich in hits. Any-hit rate of the full collection: about 2.2%.
Rtt109 HAT inh: inhibitors of C. albicans Rtt109/Vps75 HAT, primary screen, biochemical, ThioGlo CoA-SH fluorescence, plate reader; purified Rtt109/Vps75, 4 h; Histone acetyltransferase RTT109 (Candida albicans (strain SC5314 / ATCC MYA-2876)), …; 330,000 tested, 0.16% active; inhibition, % at 34.9 µM; AID 540336, 2011;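 active means inhibition of at least 50% in every replicate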
CAL PDZ FP-1: untagged CAL PDZ binding inhibitors, primary screen, biochemical, fluorescence polarization, HTS | purified CAL PDZ, TMR-peptide fluorescence polarization, 1 h | 300,000 tested, 0.92% active | AID 602252, 2012 | inhibition, % at 24.9 µM | Golgi-associated PDZ and coiled-coil motif-containing protein (Homo sapiens), Q9HD26;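 active means mean inhibition of at least 30% with at least half of replicates also reaching 30%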;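 further: 0% = DMSO neutral control and 100% = excess unlabeled competitor peptide PRC23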
DYRK1A inh: rat Dyrk1A kinase inhibitors, primary screen, biochemical, single point, plate reader. Dual specificity tyrosine-phosphorylation-regulated kinase 1A (Rattus norvegicus), Q63470. ADP-Glo luminescence, NFATc1 peptide. inhibition, % at 12.5 µM. 310,000 tested, 0.43% active. AID 504441, 2011; in the data active means inhibition above about 50%;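 further: plate controls were vehicle with enzyme for no effect and no enzyme for full effect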
CDK5 p35 inh: inhibitors of human CDK5/p35 kinase, primary screen, biochemical, single concentration; Cyclin-dependent kinase 5 (Homo sapiens) + Cyclin-dependent kinase 5 activator 1 (Homo …; Recombinant CDK5/p35, ADP-Glo luminescence, 60 min; inhibition, % at 10 µM; 330,000 tested, 0.01% active; AID 488839, 2010;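 active means highest replicate inhibition of at least 50% and at least 75% of replicates reaching 50%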;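 further: plate controls were DMSO neutral control for no effect and GW8510 at 10 µM for full effect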
Target sequence (Q00535 whole entry, looked up): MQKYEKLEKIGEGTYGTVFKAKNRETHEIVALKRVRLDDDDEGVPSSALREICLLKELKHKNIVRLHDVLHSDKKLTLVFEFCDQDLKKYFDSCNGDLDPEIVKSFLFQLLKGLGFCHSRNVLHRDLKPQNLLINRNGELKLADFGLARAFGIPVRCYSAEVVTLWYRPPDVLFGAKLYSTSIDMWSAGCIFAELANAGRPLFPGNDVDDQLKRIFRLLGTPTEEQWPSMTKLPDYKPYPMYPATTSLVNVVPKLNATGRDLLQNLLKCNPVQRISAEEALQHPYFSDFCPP
Target sequence (Q15078 whole entry, looked up): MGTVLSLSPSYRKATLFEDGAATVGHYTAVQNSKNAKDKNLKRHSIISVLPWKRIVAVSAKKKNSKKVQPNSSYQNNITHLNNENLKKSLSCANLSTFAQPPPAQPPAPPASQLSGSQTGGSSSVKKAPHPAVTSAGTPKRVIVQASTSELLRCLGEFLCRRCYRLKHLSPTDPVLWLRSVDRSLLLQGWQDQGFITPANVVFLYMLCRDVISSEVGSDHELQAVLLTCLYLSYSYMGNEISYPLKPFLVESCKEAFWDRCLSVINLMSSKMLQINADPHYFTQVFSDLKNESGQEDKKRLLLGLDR
CAL PDZ FP-2: CAL PDZ peptide-binding inhibitors, primary screen, biochemical, fluorescence polarization, Cer-tagged CAL PDZ, HTS. Golgi-associated PDZ and coiled-coil motif-containing protein (Homo sapiens), Q9HD26. 330,000 tested, 0.02% active. purified CAL PDZ, TMR-peptide fluorescence polarization, 1 h. inhibition, % at 20 µM;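 active means highest replicate inhibition of at least 40%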;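 further: plate controls were DMSO neutral control wells for no effect and unlabeled competitor peptide control wells for full effect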
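System: tagged CAL PDZ domain. Schedule: 1 h room-temperature incubation prior to read. Signal: fluorescence polarization (mP). Measure: percent inhibition from loss of millipolarization.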
dFosB act-1: activators of delta FosB homodimer, primary screen, biochemical, fluorescence polarization, TAMRA-CDK5 oligo, single point | Protein FosB (Mus musculus), P13346 | AID 493131, 2011 | purified delta FosB; percent of positive-control signal above neutral wells | activation, % at 25 µM | 340,000 tested, 0.99% active;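 active means mean activation above about 17%, with every replicate also reaching it, limit read from the data, passing the limit was not always enough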
dFosB act-2: activators of mouse delta FosB DNA binding, confirmation, biochemical, fluorescence polarization, TAMRA-CDK5 oligo, cherry-picked samples | activation, % at 24.9 µM | 2,400 tested, under 10 active | purified delta FosB; normalised: neutral wells 0, positive control 100 | shares compounds with dFosB act-1;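 active means highest replicate activation at or above 34% and every replicate reaching that threshold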;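 further: higher polarization means more probe DNA bound by delta FosB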
Starred values were filed as active, the others as inactive.

For O=C(CNC(=O)c1ccc2ccccc2c1)OCC(=O)N1CCN(S(=O)(=O)c2ccc3ccccc3c2)CC1 the results were Rtt109 HAT inh 6, CAL PDZ FP-1 -2, DYRK1A inh -3, CDK5 p35 inh -2, CAL PDZ FP-2 0, dFosB act-1 22* and dFosB act-2 -9.
For Cc1cc(C)c(NC(=O)CSc2nc3ncc(Br)cc3[nH]2)c(C)c1 the results were Rtt109 HAT inh -5, CAL PDZ FP-1 3, DYRK1A inh -1, CDK5 p35 inh -1, CAL PDZ FP-2 -1, dFosB act-1 30* and dFosB act-2 -1.
CCCCNC1c2ccccc2C(=O)N1Cc1ccccc1 (stereo not given) was read as Rtt109 HAT inh -2, DYRK1A inh -3, CDK5 p35 inh 0, CAL PDZ FP-2 -1 and dFosB act-1 -1.
`O=C(NC(N1CCCC1)C(Cl)(Cl)Cl)c1ccccc1` (stereo not given) gave Rtt109 HAT inh 16, CAL PDZ FP-1 -4, DYRK1A inh 2, CDK5 p35 inh -1, CAL PDZ FP-2 0 and dFosB act-1 -4.
Screening CC(=O)n1cc(/C=N/NC(=O)c2ccccc2O)c2ccccc21 returned Rtt109 HAT inh -8, CAL PDZ FP-1 -16, DYRK1A inh 14, CDK5 p35 inh -2, CAL PDZ FP-2 -3, dFosB act-1 29* and dFosB act-2 3.
Screening O=C(CSc1nnc2c(n1)[nH]c1ccc(S(=O)(=O)N3CCOCC3)cc12)Nc1ccccc1Cl returned Rtt109 HAT inh -8, CAL PDZ FP-1 -7, DYRK1A inh 1, CDK5 p35 inh 0, CAL PDZ FP-2 -2, dFosB act-1 26* and dFosB act-2 -1.
Screening Oc1ccc(Br)cc1-c1cc(-c2ccc(Cl)cc2)n[nH]1 returned Rtt109 HAT inh -3, CAL PDZ FP-1 -4, DYRK1A inh 8, CDK5 p35 inh -1, CAL PDZ FP-2 -2, dFosB act-1 28* and dFosB act-2 -1.
`COc1ccc(-c2cc3c(=O)n(CC(=O)Nc4cccc(Cl)c4)ncn3n2)cc1` gave Rtt109 HAT inh -2, CAL PDZ FP-1 -1, CAL PDZ FP-2 -2, dFosB act-1 42* and dFosB act-2 2.
Screening Cc1cc(OCC(=O)N2CCN(c3cccc(Cl)c3)CC2)c2c(C)c(C)c(=O)oc2c1 returned Rtt109 HAT inh -13, CAL PDZ FP-1 0, DYRK1A inh 2, CDK5 p35 inh 0, CAL PDZ FP-2 0, dFosB act-1 39* and dFosB act-2 0.
`COc1cccc(NC(=S)NC(=O)/C=C/c2ccc(F)cc2)c1` gave Rtt109 HAT inh 15, DYRK1A inh -2, CDK5 p35 inh 1, CAL PDZ FP-2 -2, dFosB act-1 34* and dFosB act-2 -1.
`Cc1ccn(CC(=O)N2CCCC(N3CCN(c4ccccc4F)CC3)C2)n1` (stereo not given) gave Rtt109 HAT inh 0, CAL PDZ FP-1 -2, CAL PDZ FP-2 -2 and dFosB act-1 -8.
For Cc1cccc(NC(=O)Nc2cccc3ccccc23)c1 the results were Rtt109 HAT inh -1, CAL PDZ FP-1 -3, DYRK1A inh 6, CDK5 p35 inh -1, CAL PDZ FP-2 15 and dFosB act-1 6.
`O=C(Nc1cccc2ccccc12)/C(=C/c1cccc([N+](=O)[O-])c1)NC(=O)c1cccs1` gave Rtt109 HAT inh 0, CAL PDZ FP-1 -2, DYRK1A inh -1, CDK5 p35 inh 0, CAL PDZ FP-2 -1, dFosB act-1 24* and dFosB act-2 -5.
Cc1cccc(C)c1NC(=O)CN1C(=O)CCSc2ccc(S(=O)(=O)N3CCCC3)cc21 was read as Rtt109 HAT inh -7, CAL PDZ FP-1 -3, DYRK1A inh -9, CDK5 p35 inh -2, CAL PDZ FP-2 -2, dFosB act-1 48* and dFosB act-2 0.
For Cc1ccccc1Cn1c(=O)n(CC2CCC(C(=O)NCCc3ccccc3)CC2)c(=O)c2ccccc21 (stereo not given) the results were Rtt109 HAT inh -1, CAL PDZ FP-1 -4, DYRK1A inh -1, CDK5 p35 inh 1, CAL PDZ FP-2 -1 and dFosB act-1 5.
`Cc1ccc(C(C)C)c(OCC(=O)N/N=C/c2cccn2C)c1` gave Rtt109 HAT inh 6, CAL PDZ FP-1 -5, CDK5 p35 inh 0, CAL PDZ FP-2 0 and dFosB act-1 -4.
`COc1ccc(C(=O)NCC(=O)OCC(=O)N2CCc3ccccc32)cc1` gave Rtt109 HAT inh -1, DYRK1A inh 4, CDK5 p35 inh -1, CAL PDZ FP-2 0 and dFosB act-1 -2.
For CCOc1cc2c(C#N)c(N3CCCC3)nc(N)c2c(N)n1 the results were Rtt109 HAT inh -6, CAL PDZ FP-1 -3, DYRK1A inh -1, CDK5 p35 inh -2, CAL PDZ FP-2 -3 and dFosB act-1 -5.
CC(/C=N/NC(=O)c1ccc(Cn2cc([N+](=O)[O-])cn2)o1)=C\c1ccccc1 was read as Rtt109 HAT inh 17, CAL PDZ FP-1 -5, DYRK1A inh 0, CDK5 p35 inh -1, CAL PDZ FP-2 -4, dFosB act-1 28* and dFosB act-2 4.
Screening COc1ccc(-c2ccnc3nc(-n4cccc4)nn23)cc1 returned Rtt109 HAT inh 11, CAL PDZ FP-1 -9, DYRK1A inh 3, CDK5 p35 inh -4, CAL PDZ FP-2 -2 and dFosB act-1 9.
Screening Cc1[nH]n(-c2ccccc2)c(=O)c1C=NC1CCCCCC1 returned Rtt109 HAT inh 1, CAL PDZ FP-1 -2, DYRK1A inh 1, CDK5 p35 inh 2, CAL PDZ FP-2 -3 and dFosB act-1 -7.
COc1ccc(N=c2cc(-c3ccc(OC)cc3)oc3ccccc23)cc1 was read as Rtt109 HAT inh 23, CAL PDZ FP-1 -2, DYRK1A inh -7, CDK5 p35 inh 2, CAL PDZ FP-2 0 and dFosB act-1 12.
